# Sampled rows, rich in hits. Any-hit rate of the full collection: about 0.79%.
# hIAP inh = human IAP inhibitors, primary screen, biochemical, luminescence, uHTS | purified IAP, CDP-Star luminescence, 30 min | 330,000 compounds, 0.12% hits | inhibition, % at 10 µM | Intestinal-type alkaline phosphatase (Homo sapiens), P09923;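 active = inhibition reaching a set limit with compound at 10 µM in the primary screen, cut at about 35% in these data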;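 note: plate controls were DMSO wells with enzyme for no effect and no-enzyme buffer wells for full effect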
# Target sequence (P09923 whole entry, looked up): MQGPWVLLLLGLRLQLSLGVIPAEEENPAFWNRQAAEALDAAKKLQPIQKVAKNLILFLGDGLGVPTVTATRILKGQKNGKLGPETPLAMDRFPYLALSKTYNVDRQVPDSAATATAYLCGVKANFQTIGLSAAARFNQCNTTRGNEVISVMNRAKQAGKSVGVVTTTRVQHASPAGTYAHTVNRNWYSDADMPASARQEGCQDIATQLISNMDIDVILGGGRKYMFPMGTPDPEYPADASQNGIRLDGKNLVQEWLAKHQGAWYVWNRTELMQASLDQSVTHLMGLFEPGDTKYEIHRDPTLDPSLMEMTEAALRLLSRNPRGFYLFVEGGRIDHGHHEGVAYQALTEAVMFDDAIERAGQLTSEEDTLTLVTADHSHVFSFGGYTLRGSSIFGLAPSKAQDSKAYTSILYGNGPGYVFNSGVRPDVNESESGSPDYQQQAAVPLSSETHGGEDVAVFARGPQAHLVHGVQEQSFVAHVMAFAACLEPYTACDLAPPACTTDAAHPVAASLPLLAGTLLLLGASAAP
# bIAP inh = bovine intestinal alkaline phosphatase inhibitors, primary screen, selectivity assay for TNAP inhibitor project, biochemical, bovine IAP, CDP-star luminescence; AID 1019, 2008; alkaline phosphatase, intestinal [Bos taurus]; purified bovine IAP, 30 min; inhibition, % at 20 µM; 190,000 tested, under 10 active;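 active = over 50% inhibition of intestinal alkaline phosphatase at 20 µM in the single-dose screen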
#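 System: purified bovine intestinal alkaline phosphatase (IAP) enzyme; Input: IAP diluted 1/65,000,000 in the well; Measured by: CDP-star luminescence signal; Compound dosing: 20 µM single dose; Incubation: 30 min reaction at room temperature.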
# mIAP inh = inhibitors of mouse IAP, primary screen, biochemical, luminescence, uHTS | purified mouse IAP, CDP-Star luminescence, 30 min | inhibition, % at 10 µM | 330,000 compounds, 0.2% hits;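 active = inhibition of at least 40% at 10 µM in the primary screen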;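 note: plate controls were DMSO with enzyme for no effect and no enzyme wells for full effect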
# mIAP activ = activators of mouse IAP, primary screen, biochemical, luminescence, uHTS | 330,000 compounds, 0.24% hits | muIAP, CDP-Star luminescence, 30 min; hits give high values; 1 = vehicle-only enzyme signal, 0 = enzyme-free wells | activation factor at 10 µM | intestinal alkaline phosphatase [Mus musculus];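 active = activation factor of at least 2 at 20 µM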
#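 also added = chemiluminescent substrate CDP-Star | test system = mouse IAP enzyme | signal = chemiluminescence readout | compound = DMSO-dissolved test compounds | incubation = 30 min at room temperature | benchmarks = DMSO wells, no-enzyme wells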
# bIAP activator = bovine intestinal alkaline phosphatase activators, primary screen, biochemical, bovine IAP, CDP-star luminescence; 200,000 compounds, 0.17% hits; activation factor at 20 µM; alkaline phosphatase, intestinal [Bos taurus]; purified bovine IAP, 30 min; hits give high values; fold of DMSO-control signal, blank-subtracted;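 active = activation factor of 2 or more at 20 µM, a signal rise over negative controls twice the positive control's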
# hIAP activ = human IAP activators, primary screen, biochemical, luminescence, uHTS. 330,000 compounds, 0.16% hits. Intestinal-type alkaline phosphatase (Homo sapiens), P09923. activation factor at 10 µM. purified human IAP, CDP-Star luminescence, 30 min; hits give high values; 1 = vehicle-only enzyme, 0 = enzyme-free background;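 active = activation factor of the enzyme at least 2-fold when tested at 20 µM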
# hIAP act confirm = human IAP activators, confirmation, biochemical, luminescence, single concentration, uHTS hits; activation (%Activity, negative = activation), % at 8.3 µM; purified IAP, CDP-Star luminescence, 30 min; hits give low values; 880 compounds, 10% hits; shares compounds with hIAP activ;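 active = at least twofold enzyme activation in any of six single-dose repeats, which the averaged readout prints as negative percent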
# Active calls of the source: *; / = no result shown; + = active, no number.
SMILES,hIAP inh,bIAP inh,mIAP inh,mIAP activ,bIAP activator,hIAP activ,hIAP act confirm
O=C(COC(=O)COc1cccc(C(F)(F)F)c1)Nc1ccc(N2CCOCC2)cc1,-4,/,2,0.98,/,1,/
c1ccc(-c2nnc(CN3CCC4(CC3)OCCO4)o2)cc1,41*,7,4,0.96,0.9,0.59,30
O=C(NCC1CCCO1)C(=O)N/N=C/c1cc(Cl)ccc1O (stereo unspecified),-100,/,-8,1.1,/,2*,-16
COc1cc(OC)cc(C(=O)NNC(=O)C(=O)Nc2cc(OC)c(Cl)cc2OC)c1,39*,/,-2,1,/,0.61,-34
c1ccc(-n2ncc3c2ncn2nc(-c4ccco4)nc32)cc1,52*,5,30,0.7,1,0.48,0
Cc1ccc(C(C)NC(=S)NCc2ccc(F)cc2)cc1C (stereo unspecified),10,/,-94,1.9,/,0.9,/
CCN(CC)C(=O)C(=O)N/N=C/c1ccc(Cl)cc1Cl,-112,4,1,0.99,1,2.1*,-42
Cc1ccc(-c2cc(C(=O)N3CCc4ccccc4C3)[nH]n2)cc1C,-149,/,-44,1.4,/,2.5*,6
Cc1nc(SCC(=O)N2CCCCCC2)[nH]c(=O)c1C,-13,/,-4,1,/,1.1,/
O=C1C2C3C=CC(C3)C2C(=O)N1c1n[nH]c(-c2cccnc2)n1 (stereo unspecified),66*,17,-2,1,0.8,0.34,-82*
O=C(CC1CCCCC1)Nc1ncn[nH]1,-102,-183,-10,1.1,2.8*,2*,-53
COc1ccc(N=C2SC(C(=O)O)CC(=O)N2Cc2ccc(OC)c(OC)c2)cc1 (stereo unspecified),8,1,0,1,1,0.92,/
Cc1ccc(NC(=O)c2[nH]cnc2C(=O)NN)cc1,-111,-26,2,0.97,1.3,2.1*,2
O=C(Nc1ccccc1)Nc1nc(-c2ccccc2)cs1,-10,/,-93,1.9,/,1.1,/
CN(Cc1cnn(C)c1)C(=O)C1CCC(=O)N(Cc2cccc(F)c2)C1 (stereo unspecified),45*,/,1,0.99,/,0.55,-58
Cc1nc2c3cnn(-c4ccccc4)c3ncn2n1,73*,14,-1,1,0.9,0.27,4
O=[N+]([O-])c1ccc(Nc2ccccc2)c2nonc12,38*,/,20,0.8,/,0.61,-18
COc1cccc(/C=N/Nc2ccc([N+](=O)[O-])cc2)c1O,37*,/,14,0.86,/,0.63,-19
Cc1ccc(NC(=O)NCCCCc2ccccc2)cc1,-8,/,-62,1.6,/,1.1,/
NC1=NN=C(N2N=C(c3ccco3)CC2(O)C(F)(F)F)n2ncnc2C1 (stereo unspecified),-153,-61,35,0.65,1.6,2.5*,-1
OC1(c2cccs2)CN(c2ccc(Br)cc2)C2=[N+]1CCCS2 (stereo unspecified),-180,/,5,0.95,/,2.8*,18
O=C(NNC(=O)c1n[nH]c(=O)c2ccccc12)c1ccc(Br)cc1,-113,/,15,0.85,/,2.1*,-12
O=C(COc1ccc2c3c(c(=O)oc2c1)CCCC3)N1CCN(c2ccccc2)CC1,37*,/,4,0.96,/,0.63,-27
CN(CCOc1ccccc1)C(=O)C1CCC(=O)N(CCN2CCOCC2)C1 (stereo unspecified),0,/,-4,1,/,1,/
Cc1ccc(Nc2nc(-c3ccc(F)cc3)cs2)nc1,5,/,-7,1.1,/,0.95,/
SMILES,hIAP inh,bIAP inh,mIAP inh,mIAP activ,bIAP activator,hIAP activ,hIAP act confirm
CCCCCCc1nc(C(N)=O)c2[nH]c(=O)n(-c3ccc(OCC)cc3)c2n1,-131,/,-3,1,/,2.3*,2
O=S(=O)(Nc1ccc(C(F)(F)F)cn1)c1ccccc1,-1,/,-12,1.1,/,1,/
C[C@@H](NC(=O)/C(C#N)=C/c1ccc(O)c(O)c1)c1ccccc1,32,/,24,0.76,/,0.68,/
O=C(Nc1cccc2cccnc12)c1ccc2c(c1)OCCO2,-13,26,-1,1,0.7,1.1,/
Cc1cccc(NC(=O)[C@@H]2CCCN2C(=O)OC(C)(C)C)c1,-6,/,-7,1.1,/,1.1,/
Cn1cc(CNCc2cnc3ccccn23)c(-c2ccc(Oc3ccccc3)cc2)n1,-169,-17,1,0.99,1.2,2.7*,2
O=C(NCc1ccccc1)NC12CC3CC(CC(C3)C1)C2,5,/,-10,1.1,/,0.95,/
O=C(O)Cn1nnc(-c2cccs2)n1,4,-1,3,0.97,1,0.96,/
CC(C)(C)NCC(=O)c1c[nH]c2ccccc12,-108,10,-15,1.1,0.9,2.1*,-58
CN(CCCC(=O)O)c1ccc(N=Nc2ccc([N+](=O)[O-])cc2)cc1,47*,/,38,0.62,/,0.53,24
N#C/C(=C\c1ccccc1)C(=O)NC(=O)Oc1ccccc1,38*,5,-3,1,0.9,0.62,-6
O=C(Nc1ccc([N+](=O)[O-])cc1Cl)c1cc(Cl)ccc1O,0,/,2,0.97,/,1,/
Cc1ccccc1CS(=O)(=O)c1cn(CC(=O)N2CCOCC2)c2ccccc12,-9,/,-6,1.1,/,1.1,/
CCCOC(=O)c1ccc(Oc2c(-c3ccc(O)cc3O)n[nH]c2C)cc1,-132,-48,-12,1.1,1.5,2.3*,-62
Cc1ccc(NC(=O)[C@@H]2CCC(=O)N2C2OC(=O)c3ccccc32)cc1Cl (stereo partly specified),6,/,18,0.81,/,0.94,/
COc1cccc(/C=N/NC(=O)CNC(=O)/C=C\c2ccccc2)c1O,-142,/,16,0.84,/,2.4*,-5
COc1ccc(S(=O)(=O)Nc2ccc(C)cn2)cc1,0,/,-5,1.1,/,1,/
O=C(NC1CC1)C1CC(=O)N(c2ccc(F)cc2)C1 (stereo unspecified),0,/,5,0.95,/,1,/
